The nature of this series: Toxicity liver stage against HepG2, at 10uM. The class given is cell-based. The arrangement: test concentration 10 uM, cell line HepG2-A16-CD81EGFP. To be noted: human, HepG2-A16-CD81EGFP cells; read-out: INHIBITION
The essentials:
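Uninfected HepG2-A16-CD81EGFP cells, 3 × 10^3 per well, 1536-well, plated on prespotted compound at 10 μM final, parasite-free screening media added to match infected plates; puromycin 10 μM positive, DMSO 0.5% negative; run in parallel with 48 h PbLuc assay at 37 °C, 5% CO2; viability by CellTiter-Glo luminescence, normalized to controls.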
With `CCCc1nnc(N2CCN(C3CCCC3)CC2)o1`, the cytotoxicity at 10 µM was -13.8%.
Turning to `CSc1cccc(NC(=O)N2CCCC(CNC(=O)c3ccco3)C2)c1` (stereo unspecified), the cytotoxicity at 10 µM was -2.4%.
Then `Cc1cnc(N2CCOC3(COCCN(c4nccs4)C3)C2)nc1` (stereo unspecified), with -114%; and `Cc1nccc(CNC(=O)CCc2c(C)nc3cc(O)nn3c2C)n1`, with -1.56%; and `CN(Cc1noc2c1CCCC2)C(=O)Nc1ccc2oc(=O)n(C)c2c1`, with -2.36%.
To `Cc1nc(C2CCCNC2)cc(N(Cc2nccn2C)C2CC2)n1` (stereo unspecified) belongs -3.42%; to `CC(C)CN1CC[C@@H]2[C@@H]1CCN2S(=O)(=O)c1cn(C)cn1`, 7.86%; to `Cc1nccc(N2CCCC(C)(c3[nH]ncc3C(N)=O)C2)n1` (stereo unspecified), 1.86%.
As to `Cc1nnc(CN2CCC(N(C)Cc3nnc(C4CC4)n3C)C2)o1` (stereo unspecified), the cytotoxicity at 10 µM is -5.36%.
Then `CC(C)NC(=O)N1CCC2(CC1)CN(C(=O)NC(C)C)CCO2`, with 11.8%.
To `CCN(CC)C(=O)[C@@H]1C[C@H](N)CN1C(=O)c1cc2c([nH]c1=O)CCC2` belongs -1.94%.
To `CCn1c(=O)n(Cc2nc(C3CC3)no2)c2ccccc21` belongs -43.2%; to `Cn1ccnc1CN1CCN(Cc2noc(-c3ccccc3)n2)CC1`, 1.08%.
Consider `O=C(c1ccncc1)N1CCOC2(COCCN(c3cncnc3)C2)C1` (stereo unspecified), for which the cytotoxicity at 10 µM was 8.58%.
Regarding `CC(NC(=O)NCCCN(C)S(C)(=O)=O)c1ccc(F)cc1` (stereo unspecified), the cytotoxicity at 10 µM was -21.9%.
Consider `Cc1cc(S(C)(=O)=O)c(C)c(S(=O)(=O)NCC2CCC2)c1`, for which the cytotoxicity at 10 µM amounted to 16.3%.
To `COc1cc(Cl)ccc1C(=O)N1CCCC(n2nc(C)nc2C)C1` (stereo unspecified) belongs -5.8%.
Then `CCc1nccn1C1CCCN(C(=O)c2cnn3ccc(C)nc23)C1` (stereo unspecified), with -9.68%; and `COCCN(CC1CCCO1)C(=O)CCNC(=O)c1ccccc1F` (stereo unspecified), with -41.7%; and `CCN(CC)C[C@H]1CN2CC[C@H]1C[C@@H]2CNC(=O)Nc1ccsc1`, with -17.8%.
Take `CCOC(=O)N1CCN(C(=O)c2cc(-c3ccccc3F)on2)CC1`: the cytotoxicity at 10 µM worked out at 1.14%.
Then `CCn1cc(CN2C[C@@H]3CCCN3C[C@H]2CCSC)c(C)n1`, with -15.3%; and `O=C(c1cccc(Cn2ccnc2)c1)N1CCCC(n2ccnc2)C1` (stereo unspecified), with -6.61%.
To `Nc1nccc(C2CCN(CC3CC3)C2)n1` (stereo unspecified) belongs 8.54%; to `COCc1nc(C(=O)N2CCCC2c2ccncc2)cs1` (stereo unspecified), -11.4%; to `O=C(COc1ccccc1)N1C[C@@H]2COC[C@]2(COc2cccnc2)C1`, -100%.
Then `c1cncc(CNc2cccc(OCCN3CCCCC3)c2)c1`, with -0.589%; and `O=C(CN1CCCC(c2ncc[nH]2)C1)NCCCN1CCCCCC1=O` (stereo unspecified), with 6.66%.
As to `Cc1nc(CN2CCC3(CCN(C(=O)c4ccoc4C)CC3)C2)cs1`, the cytotoxicity at 10 µM was -5.19%.
To `NC1CCCN(Cc2cccc(C(F)(F)F)c2)C1=O` (stereo unspecified) belongs 5.85%; to `CCCn1[nH]c(CNc2ccccc2)nc1=O`, 9.98%; to `O=C(c1cc[nH]n1)N1CCCC1c1cnccn1` (stereo unspecified), -25.4%.
To `C[C@H]1CN(C(=O)c2ccoc2)C[C@@]12CCN(CCN(C)C)C2=O` belongs -1.77%; to `CCCc1n[nH]c(C2CN(C(=O)c3ccnc(C4CC4)n3)CCO2)n1` (stereo unspecified), -7.49%; to `COc1cccc2c1OCC(CNc1ccc(C)nn1)C2` (stereo unspecified), 8.62%.
On to `CCN(CC)CCN1CCO[C@H]2[C@@H](OCc3ccccn3)CC[C@@H]21`, for which the cytotoxicity at 10 µM was -7.66%.
To `Cc1nc2n(n1)CC(NCC(=O)N(C)Cc1cccs1)CC2` (stereo unspecified) belongs -0.189%; to `CNC(=O)[C@@H](c1ccccc1OC)N1CCC[C@H]1C(=O)NC1CC1`, -4.39%; to `COCCN(Cc1ccc(F)cc1Cl)C(=O)c1csnn1`, 11.6%.
Regarding `COC(=O)CC(c1cccc(OC(F)F)c1)c1oc(C)cc(=O)c1O` (stereo unspecified), the cytotoxicity at 10 µM was -9.11%.
As for `COc1ccc(C(O)CNc2c(C#N)c(=O)n(C)c(=O)n2C)cc1` (stereo unspecified), the cytotoxicity at 10 µM is -7.34%.
Take `CC(=O)N1CCC2(CC1)C(=O)N(c1cccnc1)c1ccc(F)cc12`: the cytotoxicity at 10 µM was 10.6%.
Then `O=C(Cc1cccs1)N1CC(c2nc(-c3cnccn3)no2)C1`, with -0.921%.
As for `Cc1ncc(CC(=O)N2CCCC(COc3ccccc3F)C2)c(=O)[nH]1` (stereo unspecified), the cytotoxicity at 10 µM is -151%.
Turning to `c1cncc(-c2ccc3c(c2)CCC32CCNCC2)c1`, the cytotoxicity at 10 µM is -10.3%.
Turning to `CCc1c(C)[nH]c2cc(C3CCN(Cc4ccncc4C)C3)nn2c1=O` (stereo unspecified), the cytotoxicity at 10 µM was -14.1%.
To `Fc1ccc(CN2CCCC(c3nccnc3-n3ccnc3)C2)cc1` (stereo unspecified) belongs -20.4%; to `Cc1ccccc1-c1noc(CN2CCn3c(nnc3C3CC3)C2)n1`, -7.64%.
Then `Cc1cccc2cc(CNCCCN3CCOCC3)c(=O)[nH]c12`, with 0.127%; and `CCNC(=O)CN(CC)S(=O)(=O)c1c(Br)cc2[nH]c(=O)oc2c1Cl`, with 9.69%; and `Cc1cc(N2CCCN(Cc3ccc(C)o3)CC2)ccn1`, with -5.51%.
Then `Cc1cccc(C(=O)NC(CN2CCCC2=O)c2ccccc2)n1` (stereo unspecified), with -9.16%; and `COc1ccccc1N1CCC(NCc2c(C)noc2C)C1` (stereo unspecified), with 1.81%; and `O=C(C1CC(=O)N(c2n[nH]c3cc(Br)ccc23)C1)N1CCCC1` (stereo unspecified), with -11.2%.
As to `O=C(c1cnccn1)N1CCOC2(CCCN(c3ncccc3F)C2)C1` (stereo unspecified), the cytotoxicity at 10 µM was 0.199%.
Regarding `O=C(CC1Cn2ncnc2NC1=O)Nc1cccc(C(F)(F)F)c1` (stereo unspecified), the cytotoxicity at 10 µM amounted to 6.17%.
To `CCc1cccc(C)c1NC(=O)NCCCN(CC)S(C)(=O)=O` belongs 4.87%.
Take `CC(Cn1cccn1)NC(=O)c1cc(C2CC2)nc2c1cnn2C` (stereo unspecified): the cytotoxicity at 10 µM was found to be 0.351%.
Then `CC(CC#N)N(C)Cc1ccc(F)cc1C#N` (stereo unspecified), with -6.69%.
Then `O=S(=O)(NC(CO)Cc1c[nH]c2ccccc12)c1cncc(F)c1` (stereo unspecified), with 12%.
Then `COc1ccc(C(=O)Nc2c(C)nn(C(C)C)c2C)cc1`, with -3.13%; and `CCC[C@H]1CN(CCS(C)(=O)=O)C[C@@H]1NC(=O)c1cccnn1`, with 3.25%.
With `c1ccc(C2Cn3ccnc3CN2Cc2ncc[nH]2)cc1` (stereo unspecified), the cytotoxicity at 10 µM is -2.8%.
To `Cc1ccc(N2CCC(CCN3CCCC3=O)CC2)nn1` belongs 6.35%; to `COc1ccc(Br)c(NC(=O)NCc2cnn(C)c2)c1`, 6.91%; to `Cc1cnn(CC2CN(Cc3nc(-c4cccnc4)no3)CCO2)c1` (stereo unspecified), -20.5%.
As to `CN(CC(N)=O)Cc1csc(-c2ccc(F)cc2)n1`, the cytotoxicity at 10 µM is 2.5%.
Consider `CCC(NC(=O)c1ccc(COC)o1)c1nc(C(F)(F)F)cs1` (stereo unspecified), for which the cytotoxicity at 10 µM turned out to be 2.91%.
In the case of `Cc1ccc(N2CC[C@H]3C[C@@H](C(=O)N4CCOCC4)O[C@H]3C2)nn1`, the cytotoxicity at 10 µM turned out to be 4.94%.
Then `COCC(=O)N1CCc2nc(-c3cnccn3)nc(O)c2C1`, with 27.7%; and `CCCc1noc(CN2CCC(N(C)Cc3nnc(C4CC4)o3)C2)n1` (stereo unspecified), with -0.775%.
Regarding `CCOCCCC(=O)NCc1ccc(N2CCCCC2)cc1`, the cytotoxicity at 10 µM was -4.06%.
Then `CC(C)N(C)CCCNC(=O)c1cnn(C(C)C)c1C(F)(F)F`, with 5.31%; and `c1ccc(NC[C@@H]2CCC[C@@H]3CN(Cc4csnn4)C[C@@H]32)nc1`, with -114%; and `CN1C(=O)COc2cc(NC(=O)CCc3nc4cccnc4[nH]3)ccc21`, with -4.13%.
Take `CN(CCNC(=O)N1CCN(Cc2ccon2)CC1)c1ccccc1`: the cytotoxicity at 10 µM was 22.2%.
With `CN(CC(=O)NCc1ccco1)Cc1nc2c(s1)CCCC2`, the cytotoxicity at 10 µM turned out to be 13.6%.
Then `CCc1ccc(CN2CCC(CNS(=O)(=O)C3CC3)C2)nc1` (stereo unspecified), with -4.69%.
To `COC1C[C@@H]2CN(C(=O)c3ccc(C)s3)C[C@@H]2C1` (stereo partly specified) belongs -2%.
In the case of `COc1ccccc1Oc1ncccc1CNC(=O)C(C)CN` (stereo unspecified), the cytotoxicity at 10 µM was determined as 0.884%.
Then `COC1CN(C(=O)CC2CCCC2)CCC(=O)N(C)c2ccccc21` (stereo unspecified), with -32.8%; and `COc1ncc(CN2CCCC2c2[nH]ncc2C(=O)N(C)C)cn1` (stereo unspecified), with -0.116%; and `COc1ccc(C2CN(c3cc(C)ncn3)CCN2C(C)=O)cc1` (stereo unspecified), with 0.23%.
To `Cc1cc(NC(=O)CCn2nc(C)c3ccccc32)n(C(C)C)n1` belongs 4.95%; to `COC(C)c1nc(CN2CCNCC2)cs1` (stereo unspecified), 4.68%; to `Cn1cc(C(O)CNC(=O)Nc2cc(F)ccc2-n2cccn2)cn1` (stereo unspecified), 1.01%.
With `CN(CC(=O)N1CCCC1Cn1cccn1)c1cnccn1` (stereo unspecified), the cytotoxicity at 10 µM was -5.1%.
Then `Cc1ccc(N2CCCC3(COCCN(c4ncccn4)C3)C2)nn1` (stereo unspecified), with -131%; and `O=C(C1CN(CC2CC2)CC12CCOCC2)N1CCCC1` (stereo unspecified), with 7.28%.
`c1ccc(CCN2CCCC(Cn3ccnc3)C2)cc1` (stereo unspecified): the cytotoxicity at 10 µM was found to be 1.43%.
To `CCCN1CCN(C(=O)c2ccnc(N)c2)[C@H]2CS(=O)(=O)C[C@H]21` belongs 2.77%.
Consider `O=C(Nc1ccc(CCN2CCOCC2)cc1)C1CC1`, for which the cytotoxicity at 10 µM was -10.9%.
To `CN(C)CCN1CCN(Cc2cccc(C#N)c2)Cc2cccnc21` belongs -1.57%; to `CC(C)N(C)C(=O)c1ccc(Cl)c(NC(=O)CCN2C(=O)CCC2=O)c1`, -2.63%; to `Cc1nc(NCCc2noc(C3CCCO3)n2)c2sccc2n1` (stereo unspecified), 53.6%.
With `O=C(c1ncncc1Cl)N1CCC2(CCCC2)CC1`, the cytotoxicity at 10 µM came to 1.06%.

The record behind these values is ChEMBL document CHEMBL4513216, “Probing the Open Global Health Chemical Diversity Library for Multistage-Active Starting Points for Next-Generation Antimalarials” (ACS Infect Dis, 2020).
